MC4R antag cAMP = human MC4R antagonism in cAMP assay | AID 540295 | MC4R-expressing cells, MTII-stimulated cAMP, LANCE TR-FRET | inhibition, % at 6.5 µM | hit rate 0.48% among 360,000;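 active means inhibition above its plate's cutoff, the mean of tested wells on that plate plus 3 SD, cut at about 29% in these data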
Target sequence (P32245 whole entry, looked up): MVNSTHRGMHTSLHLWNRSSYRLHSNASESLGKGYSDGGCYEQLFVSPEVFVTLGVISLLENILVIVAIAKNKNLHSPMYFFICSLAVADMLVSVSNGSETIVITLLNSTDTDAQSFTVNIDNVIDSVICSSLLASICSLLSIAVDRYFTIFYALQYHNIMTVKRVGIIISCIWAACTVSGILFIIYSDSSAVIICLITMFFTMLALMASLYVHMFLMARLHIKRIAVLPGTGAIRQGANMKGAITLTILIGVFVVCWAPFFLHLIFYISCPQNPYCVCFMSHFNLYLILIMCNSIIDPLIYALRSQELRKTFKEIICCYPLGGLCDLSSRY
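Assay system: human MC4R-expressing U2OS cells; reagent: Melanotan II stimulation of cells; dosing: 6.5 µM single dose; timing: compound 30 min, challenge 1 h, detection 1 h; signal: TR-FRET cAMP assay; replicates: one well per compound, no replicates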
MsrA inhibitor = inhibitors of bovine MsrA | purified bovine MsrA, absorbance read-out | inhibition, % at 15.5 µM | hit rate 0.75% among 360,000 | AID 651718; in the data active means inhibition above about 4.5%
MC4R barr agon = agonists of human melanocortin 4 receptor (MC4R) beta-arrestin; P32245; U2OS MC4R beta-arrestin complementation, luminescence; percent of melanotan II response, DMSO zero; activation, % at 8.9 µM; hit rate 0.98% among 360,000;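 active means activation above a per-plate cutoff, the mean activation of sample wells on that plate plus 3 SD, cut at about 8% in these data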
MsrA act = activators of bovine methionine sulfoxide reductase A; purified bovine MsrA, absorbance read-out; activation, % at 10.6 µM; hit rate 0.3% among 360,000; AID 602163; in the data active means activation above about 7.5%
MsrA act confirm = confirmation of bovine methionine sulfoxide reductase A activators; activation, % at 10.6 µM; hit rate 12% among 1,000; AID 602270; shares compounds with MsrA act; purified bovine MsrA, absorbance read-out; in the data active means activation above about 4%;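 further: enzyme coupled to thioredoxin and thioredoxin reductase with NADPH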
Each line names hits and unclear results; the compound was inactive in the other large screens (follow-up assays come after a bar, where shown). Compounds with a hit are over-represented: about 2.3% of the library has one in this group of screens.

O=C(CCCN1CCOCC1)c1ccc2c(c1)OCCO2	none
C=CCN1C[C@H](COC(=O)CSc2ccccc2)Oc2cccc(F)c2S1(=O)=O	none (no result: MC4R antag cAMP, MC4R barr agon, MsrA act)
Cc1cccc(/C=N\NC(=O)c2ccc(Cl)cc2)c1O	none
COc1ccccc1C(=O)Nc1nnc([C@@H]2C[C@H](O)[C@@H](CO)O2)s1	none
COc1ccc(-c2cn3cc([N+](=O)[O-])ccc3n2)cc1OC	MsrA act 10.3 | MsrA act confirm inactive
Cc1ccc(S(=O)(=O)N(CC(=O)Nc2ccccc2-c2ccccc2)c2ccc(C)cc2C)cc1	none
Cc1ccccc1-c1noc(CCC(=O)NCc2ccco2)n1	MsrA act 11.9 | MsrA act confirm inactive
CC1CCCN(C(=O)COC(=O)CNS(=O)(=O)c2ccc3ccccc3c2)C1 (stereo unspecified)	none
O=C(Nc1nnc(-c2ccco2)o1)c1ccc(S(=O)(=O)N2CCCC2)cc1	MsrA act 15.6 | MsrA act confirm inactive
CCCCN(C(=O)c1cc(Cl)nc2ccccc12)c1c(N)n(Cc2ccccc2)c(=O)[nH]c1=O	MsrA act 11.5 | MsrA act confirm inactive
Cc1ccc(NC(=O)CS(=O)CC(=O)N(C2CCCC2)C(C)C(=O)NC2CCCCC2)cc1 (stereo unspecified)	none
CS(=O)(=O)c1ccc(C(=O)Nc2ccc(S(=O)(=O)N3CCCCC3)cc2)cc1	MsrA act 14.9 | MsrA act confirm inactive
CC(C)Cc1c(O)nc(SCC(=O)N2CCCCCC2)[nH]c1=O	MsrA act 21.5 | MsrA act confirm inactive
O=[N+]([O-])c1ccc(C=Nc2cccc3ccccc23)s1	MsrA act 8.1 (no result: MsrA inhibitor) | MsrA act confirm 6.5
Cc1cn([C@H]2C[C@H](O)[C@@H](CNCc3cccc(OC4CCCC4)c3)O2)c(=O)[nH]c1=O	none
COC(=O)C1=C(N)Oc2cc(C)n(C)c(=O)c2C1c1ccc(Cl)cc1 (stereo unspecified)	none
COc1cccc(C(=O)Nc2ccc(NC(=O)c3ccco3)c(Cl)c2)c1	none
Cc1c(NC(=S)NC(=O)c2ccc(-c3ccc(Cl)cc3)o2)cccc1C(=O)O	none
O=C(CSc1nnnn1Cc1ccccc1)Nc1ccc2c(c1)OCO2	none
CCN(CC)CCn1c2c(c(SCC(=O)Nc3nc4ccc(C)cc4s3)nc1=O)CCC2	MsrA act 7.9 | MsrA act confirm inactive
CSc1ccc(S(=O)(=O)Nc2ccc3c4c(cccc24)CC3)cc1	MsrA act 11.0 | MsrA act confirm inactive
Cc1ccc(-c2csc(C(O)c3cccc(Cl)c3)n2)cc1C (stereo unspecified)	none
O=C(c1cc(Cl)c(=O)n(Cc2ccccc2)c1)N1CCOCC1	MsrA act 9.2 | MsrA act confirm inactive
Oc1c(Br)cc(Br)cc1CNc1ccc(F)cc1	MsrA act 8.9 | MsrA act confirm inactive
Cc1cccc(C)c1NC(=O)C1CCN(C(=O)c2cccs2)CC1	none
c1ccc(CNc2nc3ccccc3n3cnnc23)cc1	none
Fc1ccccc1/C=N/n1c(COc2ccccc2)n[nH]c1=S	MsrA act 9.9 | MsrA act confirm inactive
COc1ccc(NCC(=O)n2c(C)c(C)c3ccccc32)cc1	none
C[C@H](CO)N1C[C@H](C)[C@@H](CN(C)Cc2ccccc2F)Oc2ncc(Br)cc2C1=O	none
CN(C(=O)c1ccc(NC(=O)Cc2cccc(NC(=O)C3CCCN(C(=O)C4CC4)C3)c2)cc1)C1CCCC1 (stereo unspecified)	MsrA act 8.3 | MsrA act confirm inactive
COc1ccc2c(c1)OC[C@H]1[C@H]2N2C(=O)c3cc(Cl)ccc3NC(=O)[C@@]2(C)[C@H]1c1ccccc1	none (no result: MsrA inhibitor)
CCN(CC)CCCNC(=O)c1csc(Nc2cccc3ccccc23)n1	MsrA act 8.1 | MsrA act confirm inactive
CSC1=NCCN1S(=O)(=O)c1ccc(NC(C)=O)cc1	MsrA act 21.3 | MsrA act confirm inactive
NC(=O)c1cc(S(=O)(=O)N2CCCC2)ccc1OCCOc1ccccc1F	MsrA act 11.0 | MsrA act confirm inactive
N#CC(c1nc2ccccc2nc1N1CCCC1)S(=O)(=O)c1cccs1 (stereo unspecified)	MsrA act 10.0 | MsrA act confirm inactive
CCc1nn(C(C)C(=O)Nc2cccc(C)c2C)c(=O)c2cc3occc3n12 (stereo unspecified)	MsrA act 8.4 | MsrA act confirm inactive
CCN(CC(=O)Nc1c(F)cccc1F)C(=O)c1nn(C)c(=O)c2ccccc12	none
